Results on nine compounds are retold here after ChEMBL document CHEMBL1124010, “Synthesis and pharmacology of trans-4-n-propyl-3,4,4a,10b-tetrahydro-2H,5H-1-benzopyrano[4,3-b ]-1,4-oxazin-7- and -9-ols: the significance of nitrogen pKa values for central dopamine receptor activation” (J Med Chem, 1988).

Activity calls are given as the source filed them. No cut-off for these calls is given here.

Data set [1] is described as follows: Partition coefficient in octanol-buffer at a pH 7.4. Format: physicochemical. An outline of the steps: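 Distribution between 1-octanol and Na⁺/K⁺-phosphate buffer at pH 7.4, each phase presaturated with the other. Tubes were shaken closed and phases separated by centrifugation. Concentrations were measured by HPLC (C18) with electrochemical detection.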
Data set [2] can be described thus: Ionization constant in presence of nitrogen. Format: physicochemical. The note with it: read-out: pKa1. Summed up:
(§1)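 pKa was determined by the Albert and Serjeant method, as the mean of three to four determinations.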

Data set [3] is described as follows: Ionization constant in presence of hydroxyl. Format: physicochemical. The note with it: read-out: pKa2. Summed up:
as §1

The target of data set [4] is D(2) dopamine receptor (Rattus norvegicus, UniProt P61169). Briefly: Potency to displace the specific in vitro binding of [3H]DP-5,6-ADTN to rat striatal membrane. Also on record: species or system Striatum. Summed up: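 Homogenized, washed rat striatal membranes were incubated with [³H]-DP-5,6-ADTN. Nonspecific binding was defined with 10⁻⁶ M (+)-butaclamol. Competitor was tested over 10⁻¹¹–10⁻⁴ M, in triplicate.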
Chain of D(2) dopamine receptor (P61169 whole entry): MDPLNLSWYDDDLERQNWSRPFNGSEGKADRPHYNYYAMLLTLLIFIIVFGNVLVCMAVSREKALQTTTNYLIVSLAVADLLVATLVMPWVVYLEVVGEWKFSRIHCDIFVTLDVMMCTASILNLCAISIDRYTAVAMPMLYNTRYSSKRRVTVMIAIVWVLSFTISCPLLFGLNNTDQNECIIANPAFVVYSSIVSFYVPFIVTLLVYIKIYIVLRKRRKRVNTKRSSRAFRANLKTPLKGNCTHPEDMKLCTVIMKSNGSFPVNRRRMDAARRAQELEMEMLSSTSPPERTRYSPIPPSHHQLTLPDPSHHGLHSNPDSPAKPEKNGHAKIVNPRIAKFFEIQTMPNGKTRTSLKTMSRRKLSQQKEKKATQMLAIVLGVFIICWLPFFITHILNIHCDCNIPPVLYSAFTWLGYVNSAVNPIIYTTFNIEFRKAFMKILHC

Data set [5] has as its system Rattus norvegicus. Briefly: In Vivo effect on concentration of DOPAC in rat striatum at dose of 0.4 umol/kg administered intraperitoneally. Format: functional.
Data set [6] concerns Rattus norvegicus. As to the kind of experiment: In Vivo effect of agonist on the induction of stereotypy (continuous sniffing behavior in rat) at 0.4 umol/kg. Format: functional.
Data set [7] relates to Rattus norvegicus. As to the kind of experiment: In Vivo effect on concentration of HVA in rat striatum at dose of 0.4 umol/kg administered intraperitoneally. Format: functional.
In data set [8] the target is Dopamine D2 receptor (Bos taurus). As to the kind of experiment: Potency to displace the specific in vitro binding of [3H]N-0437 to calf striatal membrane.
The test system of data set [9] is Rattus norvegicus. Briefly: In Vivo effect on concentration of DOPAC in rat striatum at dose of 10 umol/kg administered intraperitoneally. Format: functional. Summed up: (§2)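 Female Wistar-derived rats (180–220 g) were given drug ip in saline and killed by cervical dislocation 1 h later. Striata were frozen and homogenized in 0.1 M perchloric acid, then centrifuged (3000g, 7 °C, 15 min). DOPAC and HVA were purified on Sephadex G10, separated by RP18 HPLC with electrochemical detection, and expressed as % of control.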

Data set [10] relates to Rattus norvegicus. Briefly: In Vivo effect on concentration of HVA in rat striatum at dose of 10 umol/kg administered intraperitoneally. Format: functional. Summed up: as §2
Data set [11] concerns Rattus norvegicus. Briefly: In Vivo effect of agonist on the induction of stereotypy (continuous sniffing behavior in rat) at 10 umol/kg; Inactive. Format: functional, organism-based.
In data set [12] the test system is Rattus norvegicus. Briefly: In Vivo effect of agonist on the induction of stereotypy (continuous sniffing behavior in rat) at 10 umol/kg.
Data set [13] deals with Rattus norvegicus. As to the kind of experiment: In Vivo effect on concentration of DOPAC in rat striatum at 1 umol/kg. Format: functional.
Data set [14] has as its system Rattus norvegicus. As to the kind of experiment: In Vivo effect on concentration of HVA in rat striatum at 1 umol/kg. Format: functional.
Data set [15] deals with Rattus norvegicus. As to the kind of experiment: In Vivo effect of agonist on the induction of stereotypy (continuous sniffing behavior in rat) ED50.
For data set [16], the system named is Rattus norvegicus. As to the kind of experiment: In vivo effect on concentration of DOPAC in rat striatum at dose of 10 umol/kg administered intraperitoneally. Format: functional. An outline of the steps:
as §2

A word on the logD: it is the decadic logarithm of the distribution of all forms, ionised or not, between an organic phase and buffer at a given pH. Usually IC50 stands for the concentration that gives 50% inhibition. Lower therefore signals greater potency in that assay. As usually defined, the ED50 is the dose at which the effect has come halfway, by size or by number of responders. With `CCCN1CCO[C@@H]2c3cccc(O)c3CC[C@H]21`, in data set [1], the pH-dependent lipophilicity (logD) was determined as 2.22. Further, the pKa in [2] worked out at 7.4; in [3], 10.5. For the same compound, the IC50 in data set [4] came to 75 nM; in data set [8], 24 nM. Further, the Control is reported as 101% in [5] and 86% in data set [7]. The compound further had an ED50 in [6] of 7.5 mg/kg.

On to `CCCN1CCO[C@@H]2c3cccc(O)c3OC[C@H]21`, for which the logD in [1] came to 1.93. Also, the pKa in data set [2] was 5.8; in data set [3], 10.2. Also, the 50% inhibitory concentration (IC50) worked out at 2920 nM in data set [4] and 8900 nM in data set [8]. Moreover, the Control in [9] is recorded as 108%; in [10], 110%. The ED50 result in data set [11] is “inactive”.

Consider `CCCN(CCC)C1COc2c(O)cccc2C1` (stereo not given), for which, in data set [1], the log distribution coefficient (logD) is 2.44. For the same compound, the pKa was 8.2 in data set [2] and 9.9 in [3]. Also, in [4], the half-inhibitory concentration (IC50) came out at 4 nM.

The compound `CCCN(CCC)C1COc2ccc(O)cc2C1` (stereo not given) registered a logD in [1] of 2.39. In addition, the figures for the pKa in data set [2] and in data set [3] were 8.1 and 9.6, respectively.

Regarding `CN1CCc2cccc3c2[C@H]1Cc1ccc(O)c(O)c1-3` [APOMORPHINE], the Control in data set [9] was 48%; in data set [10], 40%. Further, the ED50 in data set [12] was 2.3 µmol/kg.

On to `CCCN(CCC)C1CCc2c(O)cccc2C1` (stereo not given) [5-OH-DPAT], for which the logD in [1] was determined as 1.53. Moreover, the pKa was 9.4 in [2] and 10.9 in [3]. Moreover, the Control in data set [13] was found to be 73%; in data set [14], 60%.

On to `CCCN1CCO[C@@H]2c3cc(O)ccc3CC[C@H]21` [NAXAGOLIDE], for which the logD in [1] came out at 2.09. Moreover, the values for the pKa in [2] and in data set [3] were 7.5 and 10.9, respectively. Moreover, the IC50 in data set [4] turned out to be 3 nM. The Control turned out to be 67% in data set [5] and 44% in data set [7]. For the same compound, the ED50 in [15] worked out at 0.5 µmol/kg.

As for `CCCN1CCO[C@@H]2c3cc(O)ccc3OC[C@H]21`, the log distribution coefficient (logD) in [1] was determined as 1.97. Besides, the pKa in data set [2] amounted to 6.1; in data set [3], 10.3. Further, in data set [4], the IC50 was determined as 3070 nM. Also, the Control in [10] and in data set [16] was 100% in each case. Besides, the ED50 result in [11] is “inactive”.

Compound `CCCN(CCC)C1CCc2ccc(O)cc2C1` (stereo not given) had a log distribution coefficient (logD) in [1] of 1.45. The pKa in [2] came to 9.4; in [3], 10.7. Moreover, the figures for the Control in [13] and in data set [14] were 72% and 56%, respectively.
